Measurements of several laboratories.
CYP2C19: Cytochrome P450 2C19 (CYP2C19, Homo sapiens, UniProt P33261)
UGT1A4: UDP-glucuronosyltransferase 1A4 (UGT1A4, Homo sapiens, UniProt P22310)

Structure (SMILES)	tested on	assay	test system	conditions	endpoint	value
N=C(N)N1CC=C(c2ccc(NC(=O)c3ccc(C4=CCN(C(=N)N)CC4)cc3)cc2)CC1	NIH3T3	cell growth or viability, MTS	–	24 h	CC50	41 µM
COC(=O)C1CCN(C(=O)c2ccc(N(CCCO)Cc3cnc4nc(N)nc(N)c4n3)cc2)CC1	CYP2C19	enzyme activity, inhibitor, luciferase	–	10 µM	inhibition	-9.48%
[11CH3]Oc1cccc(CCc2cc(O)c(=O)[nH]n2)c1	ATP-dependent translocase ABCB1 (Abcb1a, Mus musculus, UniProt P21447)	–	mouse, brain	30 min	tracer uptake	0.23 %ID/g
O=C(Nc1c2c(cc3c1CCC3)CCC2)NS(=O)(=O)/C=C/c1nccs1	CYP2C19	enzyme activity, inhibitor	human, liver microsomes	10 µM, pH 7.4	inhibition	10.7%
N=C(N)NCc1ccc(NC(=O)C23CCC(C(=O)Nc4ccc(C5=CCN(C(=N)N)CC5)cc4)(CC2)CC3)cc1	NIH3T3	cell growth or viability, MTS	–	24 h	CC50	439 µM
COC(=O)C1CCN(C(=O)c2ccc(NCc3cnc4nc(N)nc(N)c4n3)cn2)CC1	CYP2C19	enzyme activity, inhibitor, luciferase	–	10 µM	inhibition	-1.34%
CC(=O)c1cc(C(=O)N[C@@H](C)Cn2ccc(-c3ccc(C#N)c(Cl)c3)n2)[nH]n1	UGT1A4	enzyme activity, inhibitor	human, liver microsomes	–	IC50	> 50 µM
COC(=O)C1CCN(C(=O)c2ccc(SCc3cnc4nc(N)nc(N)c4n3)nc2)CC1	CYP2C19	enzyme activity, inhibitor, luciferase	–	10 µM	inhibition	-2.45%
CN(CCC(=O)O)C(=O)c1ccc2c(c1)CC[C@@H]1[C@@H]2CC[C@]2(C)C(c3cncc(F)c3)=CC[C@@H]12	UGT1A4	enzyme activity, inhibitor	–	–	IC50	> 30 µM
N=C(N)NCc1ccc(NC(=O)c2ccc(C(=O)Nc3ccc(C4=CCN(C(=N)N)CC4)cn3)cc2)cc1	NIH3T3	cell growth or viability, MTS	–	24 h	CC50	544 µM
C[C@@H](Cn1ccc(-c2ccc(C#N)c(Cl)c2)n1)NC(=O)c1cc([C@@H](C)O)[nH]n1	UGT1A4	enzyme activity, inhibitor	human, liver microsomes	–	IC50	> 100 µM
COc1cc2c3c(n(CCCN4CCOCC4)c(=O)c2cc1OC)-c1cc2c(cc1C3=O)OCO2	–	–	male beagle dog, plasma	intravenous, 10 mg/m², infusion	Cmax	106 ng/mL
C[C@@H]1C[C@H](c2ccc(Br)cc2)c2c(cc3ccccn23)C(=O)O1 (racemic)	HFF-1	cell growth or viability, resazurin	–	72 h	CC50	0.92 µM
